# Source: PubChem BioAssay
# Env fusion inh = inhibitors of HIV-1 Env-driven cell-cell fusion, primary screen, HeLa-JRFL effector, CEM21 target cells, luciferase; inhibition, % at 12.3 µM; 360,000 compounds, 1.1% hits;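 active means mean replicate inhibition score of at least 50 and every replicate individually at or above 50; inconclusive means only one of the two criteria met; inactive means mean below 50 and not all replicates reaching 50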;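 further: 0% = plate neutral controls and 100% = maraviroc near 300 nM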
# NR2E3 ag-1 = inhibitors of NR2E3-RetCOR corepressor binding, primary screen, NR2E3 agonist project, biochemical, TR-FRET, GST-NR2E3, biotin-RetCOR | 320,000 compounds, 0.12% hits | AID 2300, 2010 | Photoreceptor-specific nuclear receptor (Homo sapiens), Q9Y5X4 | inhibition of corepressor binding, % at 4.78 µM | 1536-well;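 active means percent inhibition above the cutoff of mean plus 3 SD of all tested compounds, set per screening campaign, cut at about 20% in these data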;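 further: 0% = DMSO wells and 100% = biotin wells as full block of FRET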
# Target sequence (Q9Y5X4 whole entry, looked up): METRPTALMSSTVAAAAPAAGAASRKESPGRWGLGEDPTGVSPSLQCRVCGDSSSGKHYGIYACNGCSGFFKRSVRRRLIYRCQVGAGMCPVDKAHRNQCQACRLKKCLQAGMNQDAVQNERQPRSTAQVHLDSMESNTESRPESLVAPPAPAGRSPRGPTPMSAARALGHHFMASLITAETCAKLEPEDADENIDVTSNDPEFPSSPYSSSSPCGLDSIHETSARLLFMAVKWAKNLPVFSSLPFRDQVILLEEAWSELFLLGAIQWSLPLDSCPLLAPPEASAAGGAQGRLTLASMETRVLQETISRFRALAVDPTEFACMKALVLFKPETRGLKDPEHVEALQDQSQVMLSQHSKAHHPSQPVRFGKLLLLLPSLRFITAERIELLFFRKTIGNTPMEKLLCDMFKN
#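 Assay system: NR2E3–RetCOR corepressor complex. Quantity: 1.35 nM GST-NR2E3. Buffer or medium: pH 7.5 Tris-based buffer. Reagent: biotinylated RetCOR corepressor at 7 nM final. Schedule: 5 h at 4 °C. Detection: TR-FRET, emission read at 617 and 671 nm. Replicates: one well per compound, singlicate testing.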
# NR2E3 ag-2 = NR2E3 agonists in two-hybrid cells, primary screen, cell-based, luminescence, CHO-S, Gal4-NCOR/VP16-NR2E3; 360,000 compounds, 0.35% hits; inhibition of corepressor binding, % at 3.98 µM; Photoreceptor-specific nuclear receptor (Homo sapiens), Q9Y5X4; AID 602229, 2012; luciferase;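 active means inhibition above the mean of all tested compounds plus 3 SD, cut at about 70% in these data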;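 further: 0% = DMSO with NR2E3 transfected cells and 100% = cells lacking NR2E3 construct; higher means lower luciferase signal from less NR2E3 corepressor binding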
# FXN GAA850 act = FXN promoter activators, primary screen, cell-based, luciferase luminescence, HEK293 lucGAA850. AID 540364, 2011. HEK293 lucGAA850 FXN promoter luciferase reporter, 24 h; percent of 10 µM SAHA response. 360,000 compounds, 0.56% hits. activation, % at 6 µM;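 active means activation above the average of all compounds screened plus 3 SD, cutoff fixed separately per campaign, cut at about 7.5% in these data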;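 further: 0% = DMSO wells and 100% = 10 µM SAHA wells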
# V-ATPase pH = regulators of yeast V-ATPase proton pumping, primary screen, pHLuorin cytosolic pH fluorescence | S. cerevisiae | 350,000 compounds, 0.37% hits | AID 504577, 2011 | response, % at 10 µM; in the data active means response mostly above about 7.3%, no sharp cut-off; inactive means mostly below about 5.4%; further: actives read high
# GalR3 antagonist = GalR3 antagonists in HEK293 cells, primary screen, cell-based, fluorescence readout. Galanin receptor type 3 (Homo sapiens), O60755. HEK293 GalR3-CNG cAMP membrane potential fluorescence; galR3 body fused to GalR1 C-terminus. inhibition, % at 3 µM. 360,000 compounds, 0.44% hits;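 active means inhibition above the screen-wide average plus 3 SD, cut at about 13% in these data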;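 further: forskolin and galanin both at EC90 stimulate the cells; cAMP rise reported by CNG channel membrane potential dye signal; 0% = forskolin plus galanin with DMSO and 100% = forskolin alone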
# * = called active by the depositor; u = inconclusive; x = no result given; [ ] = another dose, or the depositor's remark. The list is not random: actives were taken first. Their share in the collection is about 2.2%.
SMILES,Env fusion inh,NR2E3 ag-1,NR2E3 ag-2,FXN GAA850 act,V-ATPase pH,GalR3 antagonist
COc1ccc(-c2ccc3n(c2=O)C[C@H]2[C@H](CO)[C@@H](C(=O)O)[C@@H]3N2C(=O)c2ccccc2F)cc1,6[16.7 µM],x,x,x,x,x
CCN(CCCl)c1cc(CN(C)C)cc(NC(=O)c2ccc(C(=O)Nc3cc(CN(C)C)cc(N(CC)CCCl)c3)cc2)c1,89*,x,-12,-15,-3,-3
Cc1ccc(C[n+]2c(-c3ccc(C)cc3)cc(-c3ccc(C)cc3)cc2-c2ccc(C)cc2)cc1,x,1,99*,-14,-4,x
Cc1cccc(S(=O)(=O)N2[C@@H]3c4ccc(-c5ccc(F)cc5)c(=O)n4C[C@H]2[C@H](CO)[C@H]3C(=O)O)c1,-2[16.7 µM],x,x,x,x,x
CCC(=NCc1ccc(F)cc1)c1c(O)n(C)c(=O)n(C)c1=O,80*,2,9,-2,3,-5
COc1cccc(CNCCc2c[nH]c3ccccc23)c1OC,12,0,0,-2,-1,-6
CN1CCN(c2ccc([N+](=O)[O-])c3no[n+]([O-])c23)CC1,-256,-3,43,-15,-3,-7
C[C@]12CC[C@H](O)C[C@H]1CC[C@@H]1[C@@H]2CC[C@]2(C)[C@@H](C3=CC(=O)OC3)CC[C@]12O,u,1,-4,-13,-2,26*
C[C@]12CCC3=C4CCC(=O)C=C4CC[C@H]3C1CC[C@@H]2O (some centres undefined),56*,-5,11,0,0,-9
COC(=O)C1=C(c2cccc(OC)c2OC)C[C@@H]2CC[C@H]1N2C(=O)NCc1ccc(C(F)(F)F)cc1,-4,-2,7,-1,5,-8
CNc1ccc2oc(C[C@H]3O[C@@]4(CC[C@H]3C)O[C@H]([C@H](C)C(=O)c3ccc[nH]3)[C@H](C)C[C@H]4C)nc2c1C(=O)O,90*,0,4,-3,-2,-6
CC1CCC(C(C)C)C(OC(=O)Cn2c(COc3ccccc3)[n+](C)c3ccccc32)C1 (centres undefined),78*,-7,19,4,-3,0
C[C@H]1CCC/C=C/C2C[C@H](O)CC2[C@H](O)/C=C/C(=O)O1 (some centres undefined),x,0,96*,-9,-2,x
CC12CC[C@H]3[C@@H](CCC4(O)C[C@H](O)CCC34/C=N/NC(=O)Cc3ccccc3)C1(O)CCC2C1=CC(=O)OC1 (some centres undefined),-43,2,-15,1,-5,-3
CCCCCn1c(NC(=O)c2ccco2)c(C(=O)OCC)c2nc3ccccc3nc21,x,2,-11,1,11*,x
CC=Cc1ccc2n(c1=O)C[C@@H]1[C@@H](CO)[C@H](C(=O)OC)[C@H]2N1S(=O)(=O)c1cccc(C)c1 (mixture of isomers),61*[16.7 µM],x,x,x,x,x
COP(=S)(OC)SCn1nnc2ccccc2c1=O,3,x,8,2,-1,-6
COCCNC(=O)c1c(N)n(CCC(C)C)c2nc3ccccc3nc12,59*,10,-11,0,1,-8
COc1ccc(OC)c(N2C(=O)NC(=O)/C(=C/c3ccc([N+](=O)[O-])s3)C2=O)c1,3,4,-2,1,125*,1
CCOC(=O)[C@@H]1[C@@H]2NC(=S)N(C)[C@@]1(COCc1ccc(OC)cc1)Oc1ccccc12,-3[16.7 µM],x,x,x,x,x
CCOC(=O)[C@@H]1[C@@H]2NC(=O)N(C)[C@@]1(C)Oc1ccccc12,-2[16.7 µM],x,x,x,x,x
Cc1ccc(S(=O)(=O)CC(C)(O)C(=O)Nc2cccc(C(F)(F)F)c2)cc1 (centres undefined),68*,3,17,2,10,-3
CN1/C(=C\C=Nc2ccccc2)C(C)(C)c2ccccc21,64*,0,-1,1,-2,-3
CC(ON1CC1(C(F)(F)F)C(F)(F)F)(C(N)=O)C(N)=O (centres undefined),-18,1,-5,0,-2,-3
